We go through four compounds from the M2OR odorant receptor database.

Holding throughout (conditions): stereoisomer not certain
The target in experiment [1] is T1, UniProt Q8VGZ2.
T1 sequence (whole entry): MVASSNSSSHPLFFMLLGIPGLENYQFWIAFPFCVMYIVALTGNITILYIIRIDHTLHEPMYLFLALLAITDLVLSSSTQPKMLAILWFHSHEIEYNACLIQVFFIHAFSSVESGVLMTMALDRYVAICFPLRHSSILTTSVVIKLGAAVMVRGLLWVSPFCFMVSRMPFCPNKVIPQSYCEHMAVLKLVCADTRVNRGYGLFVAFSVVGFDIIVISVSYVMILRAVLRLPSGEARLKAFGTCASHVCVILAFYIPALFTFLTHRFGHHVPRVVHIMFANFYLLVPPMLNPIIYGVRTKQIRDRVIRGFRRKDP
An outline of the steps: (§1)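 Transient luciferase assays in mammalian cell lines were common, though methods varied by source. The values come from published papers and their supplementary material, with extra details from the original authors when needed. Responsive refers to a measured signal the original authors judged statistically different from baseline, and non-responsive (inactive) to the remainder.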

The target of experiment [2] is T2, UniProt Q8VGZ7.
T2 sequence (whole entry): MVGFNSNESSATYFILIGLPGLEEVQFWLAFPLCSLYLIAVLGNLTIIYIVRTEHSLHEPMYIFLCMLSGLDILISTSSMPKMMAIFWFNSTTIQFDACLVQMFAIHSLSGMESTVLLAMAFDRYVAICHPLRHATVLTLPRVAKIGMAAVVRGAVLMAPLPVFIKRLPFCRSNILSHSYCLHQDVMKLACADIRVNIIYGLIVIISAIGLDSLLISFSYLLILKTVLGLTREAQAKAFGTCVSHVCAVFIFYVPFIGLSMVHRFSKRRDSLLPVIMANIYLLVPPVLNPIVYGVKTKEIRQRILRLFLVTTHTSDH
An outline of the steps:
as §1

The target in experiment [3] is T3, UniProt Q8VH16.
T3 sequence (whole entry): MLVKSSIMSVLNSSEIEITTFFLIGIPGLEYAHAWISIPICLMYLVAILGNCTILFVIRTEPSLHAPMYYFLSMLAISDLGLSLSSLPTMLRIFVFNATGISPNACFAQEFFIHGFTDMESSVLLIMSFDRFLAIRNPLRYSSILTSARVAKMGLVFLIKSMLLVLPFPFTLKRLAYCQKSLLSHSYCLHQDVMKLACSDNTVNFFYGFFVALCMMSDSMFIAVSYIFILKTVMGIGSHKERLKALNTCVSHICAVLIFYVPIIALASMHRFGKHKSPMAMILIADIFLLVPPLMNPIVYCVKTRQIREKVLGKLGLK
An outline of the steps: as §1

The target in experiment [4] is T4, UniProt Q8VH20.
T4 sequence (whole entry): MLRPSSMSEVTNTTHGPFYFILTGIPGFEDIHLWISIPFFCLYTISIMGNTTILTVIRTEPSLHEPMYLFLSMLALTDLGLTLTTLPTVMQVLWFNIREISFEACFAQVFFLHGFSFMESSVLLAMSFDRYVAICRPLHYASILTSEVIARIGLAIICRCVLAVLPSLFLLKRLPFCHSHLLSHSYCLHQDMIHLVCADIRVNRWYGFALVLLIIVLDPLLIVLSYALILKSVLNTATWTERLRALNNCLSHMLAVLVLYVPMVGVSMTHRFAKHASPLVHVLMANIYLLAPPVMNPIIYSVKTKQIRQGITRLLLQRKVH
In short, it runs like this: as §1

The target in experiment [5] is T5, UniProt Q8VH21.
T5 sequence (whole entry): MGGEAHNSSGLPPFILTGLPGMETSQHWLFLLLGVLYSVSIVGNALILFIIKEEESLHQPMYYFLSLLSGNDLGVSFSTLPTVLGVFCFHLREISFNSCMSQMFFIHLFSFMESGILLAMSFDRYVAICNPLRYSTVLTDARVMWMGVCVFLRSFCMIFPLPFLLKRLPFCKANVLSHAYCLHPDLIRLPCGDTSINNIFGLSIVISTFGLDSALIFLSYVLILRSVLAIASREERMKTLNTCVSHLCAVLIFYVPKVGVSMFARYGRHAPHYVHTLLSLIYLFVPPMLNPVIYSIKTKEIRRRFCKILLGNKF
In short, it runs like this:
as §1

Experiment [6] deals with T6, UniProt Q924H8.
T6 sequence (whole entry): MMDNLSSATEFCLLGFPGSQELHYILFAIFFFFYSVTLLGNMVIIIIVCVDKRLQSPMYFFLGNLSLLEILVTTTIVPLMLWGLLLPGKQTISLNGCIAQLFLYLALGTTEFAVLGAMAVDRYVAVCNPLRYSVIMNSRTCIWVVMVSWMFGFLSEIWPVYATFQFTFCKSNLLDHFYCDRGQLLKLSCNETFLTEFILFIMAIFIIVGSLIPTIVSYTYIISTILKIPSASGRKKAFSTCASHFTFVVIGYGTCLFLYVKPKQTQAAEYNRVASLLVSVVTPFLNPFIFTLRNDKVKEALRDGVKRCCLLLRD
An outline of the steps: as §1

Experiment [7] deals with T7, UniProt Q8VGX8.
T7 sequence (whole entry): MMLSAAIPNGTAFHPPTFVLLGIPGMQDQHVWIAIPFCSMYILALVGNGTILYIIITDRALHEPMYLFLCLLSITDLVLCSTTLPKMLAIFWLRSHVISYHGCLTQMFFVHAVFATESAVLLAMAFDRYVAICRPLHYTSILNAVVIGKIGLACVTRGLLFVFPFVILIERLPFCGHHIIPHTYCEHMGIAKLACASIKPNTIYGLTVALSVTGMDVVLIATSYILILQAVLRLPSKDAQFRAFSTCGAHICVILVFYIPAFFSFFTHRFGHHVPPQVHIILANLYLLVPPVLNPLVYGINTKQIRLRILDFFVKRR
In short, it runs like this:
as §1

In experiment [8] the target is T8, UniProt Q8VH18.
T8 sequence (whole entry): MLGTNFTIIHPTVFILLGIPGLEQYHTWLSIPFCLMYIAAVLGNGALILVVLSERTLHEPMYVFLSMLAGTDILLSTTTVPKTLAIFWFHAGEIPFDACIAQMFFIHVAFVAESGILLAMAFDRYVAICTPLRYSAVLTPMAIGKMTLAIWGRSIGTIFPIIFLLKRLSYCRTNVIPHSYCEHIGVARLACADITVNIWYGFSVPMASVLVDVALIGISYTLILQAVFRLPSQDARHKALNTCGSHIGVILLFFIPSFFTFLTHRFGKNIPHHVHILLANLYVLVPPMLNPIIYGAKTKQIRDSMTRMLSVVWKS
An outline of the steps: as §1

Experiment [9] concerns the target T9, UniProt Q924X8.
T9 sequence (whole entry): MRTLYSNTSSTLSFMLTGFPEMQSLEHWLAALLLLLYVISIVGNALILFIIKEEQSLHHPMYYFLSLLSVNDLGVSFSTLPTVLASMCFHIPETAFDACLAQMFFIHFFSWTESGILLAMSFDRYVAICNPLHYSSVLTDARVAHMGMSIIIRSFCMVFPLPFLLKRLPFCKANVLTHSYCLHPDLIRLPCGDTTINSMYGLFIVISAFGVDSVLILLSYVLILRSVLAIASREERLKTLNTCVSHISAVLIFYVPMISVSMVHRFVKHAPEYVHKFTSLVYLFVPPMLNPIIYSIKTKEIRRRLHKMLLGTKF
In short, it runs like this:
as §1

Experiment [10] concerns the target T10, UniProt Q99NH4.
T10 sequence (whole entry): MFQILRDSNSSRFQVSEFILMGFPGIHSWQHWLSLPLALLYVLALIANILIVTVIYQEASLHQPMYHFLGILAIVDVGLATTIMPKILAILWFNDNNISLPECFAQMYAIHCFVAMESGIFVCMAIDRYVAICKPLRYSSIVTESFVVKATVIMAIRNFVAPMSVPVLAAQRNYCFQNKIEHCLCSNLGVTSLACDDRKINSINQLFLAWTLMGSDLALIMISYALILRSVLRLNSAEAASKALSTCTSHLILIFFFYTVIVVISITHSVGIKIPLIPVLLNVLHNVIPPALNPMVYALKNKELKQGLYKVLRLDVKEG
In short, it runs like this:
as §1

Experiment [11] has as its target T11, UniProt Q9WU94.
T11 sequence (whole entry): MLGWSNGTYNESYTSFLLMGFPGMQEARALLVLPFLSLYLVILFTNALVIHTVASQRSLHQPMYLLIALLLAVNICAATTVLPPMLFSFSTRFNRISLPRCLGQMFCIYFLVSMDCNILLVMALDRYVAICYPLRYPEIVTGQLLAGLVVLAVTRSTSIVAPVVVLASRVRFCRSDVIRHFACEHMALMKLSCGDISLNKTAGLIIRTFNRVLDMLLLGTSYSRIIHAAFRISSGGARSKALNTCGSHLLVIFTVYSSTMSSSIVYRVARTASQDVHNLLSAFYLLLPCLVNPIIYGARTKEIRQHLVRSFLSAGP
In short, it runs like this: as §1

Experiment [12] has as its target T12, UniProt Q9WVD7.
T12 sequence (whole entry): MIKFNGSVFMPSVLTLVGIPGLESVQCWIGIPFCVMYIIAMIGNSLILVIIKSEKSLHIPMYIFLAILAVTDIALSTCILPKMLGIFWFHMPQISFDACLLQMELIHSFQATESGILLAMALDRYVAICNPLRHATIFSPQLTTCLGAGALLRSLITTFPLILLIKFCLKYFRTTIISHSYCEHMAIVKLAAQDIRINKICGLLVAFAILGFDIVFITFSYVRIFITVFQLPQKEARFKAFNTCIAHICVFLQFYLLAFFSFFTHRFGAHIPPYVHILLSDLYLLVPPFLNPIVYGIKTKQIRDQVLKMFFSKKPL
An outline of the steps: as §1
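Also: active if original authors judged signal statistically different from baseline.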

For `Cc1ccc(C(C)C)cc1`, the “odorant receptor agonist call” value in [1], in experiment [2], in experiment [3], in experiment [4], in experiment [5] and in experiment [6] was “inactive” throughout.

In the case of `COc1nccnc1C(C)C`, the “odorant receptor agonist call” value in [1], in experiment [2], in experiment [3], in experiment [4], in experiment [5] and in experiment [6] was “inactive” throughout.

`O=C([O-])CCCCCCC(=O)[O-].[H+].[H+]`: the “odorant receptor agonist call” value in experiment [7], in experiment [1], in experiment [2], in experiment [3], in [8] and in experiment [4] was “inactive” throughout. Also, the “odorant receptor agonist call” value in experiment [5], in [6], in experiment [10], in experiment [11] and in experiment [12] was “inactive” throughout. Besides, in [9], the “odorant receptor agonist call” value was “active”.

For `CC(=O)C1(C)CC2=C(CCCC2(C)C)CC1C` (stereo not given), the “odorant receptor agonist call” value in experiment [1], in [2], in experiment [3], in [4], in experiment [5] and in [6] was “inactive” each time.
